Source: PubChem (The Scripps Research Institute Molecular Screening Center)
S1P3 ag: activates the human S1P3 receptor; S1P3 NFAT-BLA reporter cells, agonism, FRET ratio; relative to 1 µM S1P, basal subtracted; AID 373; activation, % at 4.5 µM; 0.1% of 60,000 active; Q99500;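 active = activation above the screen-wide mean plus 3 SD, cut at about 4.5% in these data, passing the limit was not always enough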
Target sequence (Q99500 whole entry, looked up): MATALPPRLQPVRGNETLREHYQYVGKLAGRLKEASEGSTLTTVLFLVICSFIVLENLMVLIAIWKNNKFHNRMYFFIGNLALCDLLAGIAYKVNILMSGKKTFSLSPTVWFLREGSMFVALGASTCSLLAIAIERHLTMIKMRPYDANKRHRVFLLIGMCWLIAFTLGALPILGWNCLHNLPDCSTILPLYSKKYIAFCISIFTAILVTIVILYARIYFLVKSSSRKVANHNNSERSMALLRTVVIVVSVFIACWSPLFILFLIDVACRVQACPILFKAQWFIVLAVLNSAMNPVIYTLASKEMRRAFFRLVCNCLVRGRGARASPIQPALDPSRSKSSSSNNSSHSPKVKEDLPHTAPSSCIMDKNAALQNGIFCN
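Measure – % activation relative to 1 µM S1P (100%), per plate · System – stable CHO line with human S1P3, Gα16, NFAT-BLA reporter · Timing – cells plated overnight, compound 4 h 37 °C, substrate 2 h RT · Technique – fluorescent BLA substrate, ex 405 nm, em 460/535 nm ratio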
5HT1E antag: antagonists of human 5-HT1E serotonin receptor; P28566; CHO 5-HT1E Ga15 NFAT-bla reporter, FRET, antagonist; inhibition, % at 6 µM; 0.99% of 65,000 active; AID 571;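 active = inhibition above a set limit, the mean inhibition across every tested compound plus 3 SD, cut at about 29% in these data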;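 also: signal is the 460 over 535 nm emission ratio of beta-lactamase substrate; 0% = agonist plus DMSO wells and 100% = wells without agonist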
S1P1 ag-PAM: activates or potentiates agonism at human S1P1 receptor; S1P1 CRE-bla cells, forskolin, beta-lactamase FRET, potentiator mode; S1P1 agonist co-added at EC20, 2 nM; 100% = saturating reference agonist, 0% = basal; activation, % at 9.5 µM; 0.57% of 56,000 active; P21453;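 active = activation above a cutoff set at the mean activation of all tested compounds plus 3 SD, cut at about 54% in these data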;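 also: forskolin at 4 µM as EC80 and the EC20 agonist is SEW2871; 100% = SEW2871 at its EC100 plus forskolin at EC80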
5-HT1A blocker: 5-HT1a (human) receptor antagonism | P08908 | 0.68% of 62,000 active | CHO 5-HT1a Ga15 NFAT-bla reporter, antagonist mode | inhibition, % at 10 µM;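 active = inhibition above the mean of all tested compounds plus 3 SD, cut at about 43% in these data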;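 also: receptor stimulated by 5-CT agonist at 100 nM near EC80; beta-lactamase reporter measured by ratiometric fluorescence of a cleavable substrate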
HTR1E agonist: agonists of human 5-HT1E serotonin receptor. P28566. CHO 5-HT1E Ga15 NFAT-bla reporter, FRET; 0% DMSO wells, 100% control agonist wells. activation, % at 6 µM. 0.69% of 65,000 active;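 active = activation above a set limit, the screen-wide mean activation plus 3 SD, cut at about 8.5% in these data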;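 also: 100% = positive control agonist at 1 µM giving full maximal response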
5HT1a ag: agonists of human 5-HT1a serotonin receptor. CHO 5-HT1a Ga15 NFAT-bla reporter, FRET ratio; 0% basal, 100% maximal reference agonist. activation, % at 10 µM. 0.56% of 65,000 active. AID 567;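 active = activation above the screen-wide mean activation plus 3 SD, cut at about 19% in these data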;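 also: 0% = DMSO wells and 100% = 5-CT at EC100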
* hit, by the source's call; / = no result given. In the library only some 2.9% were active in any assay of this set; here they are far more common.

SMILES	S1P3 ag	5HT1E antag	S1P1 ag-PAM	5-HT1A blocker	HTR1E agonist	5HT1a ag
Cc1c(C(=O)OCC(=O)c2c(N)n(CC(C)C)c(=O)n(C)c2=O)oc2ccccc12	0	7	27	43*	0	0
Cn1c(-c2ccccc2)cnc1SCc1nc2ccccc2c(=O)[nH]1	0	-15	12	-24	59*	0
O=c1c2ccccc2nc(SCc2nc(-c3ccccc3)no2)n1-c1ccc(F)cc1	-2	-2	3	13	0	20*
CCSc1nc2c(c(=O)[nH]1)C(C(C)C)C(C#N)=C(N)O2 (stereo unspecified)	0	-1	2	3	1	-2
CC1(C)Cc2c(c(N3CCOCC3)nc3snc(Br)c23)CO1	-3	24	-32	/	-1	2
Cn1c(=O)oc2cc(S(=O)(=O)NCCC(=O)NC3CCCC3)ccc21	0	-9	1	-9	0	-4
COc1cccc(-c2nnc3n2N=C(C(C)(C)C)CS3)c1	/	51*	/	76*	-1	-1
Oc1c(Cl)cc(Cl)cc1Sc1cc(Cl)cc(Cl)c1O	1	5	132*	/	0	-1
COc1ccc(N2CCN(c3oc(COc4ccc(Cl)cc4Cl)nc3C#N)CC2)cc1	0	-1	2	59*	0	-1
CC(C)C(c1nnnn1Cc1ccccc1)N(Cc1ccco1)Cc1cccs1 (stereo unspecified)	-2	12	57	26	-1	-2
c1ccc(-c2nnc3n2N=C(c2ccc4c(c2)OCO4)CS3)nc1	-1	2	4	/	-1	-1
N#Cc1c(N)n(C2CCCCC2)c2nc3ccccc3nc12	6	27	-64	-14	7	25*
O=S(=O)(c1cccc(S(=O)(=O)N2CCCC2)c1)c1cccc(S(=O)(=O)N2CCCC2)c1	-1	-6	2	-6	-1	-6
O=C(Cn1cccc1C(=O)c1ccccc1)NCc1cccs1	-1	4	1	6	29*	-2
COc1cc2c(cc1OC)C(COc1ccc3c(C)cc(=O)oc3c1)N(C(=O)c1ccco1)CC2 (stereo unspecified)	/	30*	/	6	0	2
CCOc1ccc(-c2nc(-c3ccc(OC)cc3)no2)cc1OCC	0	-3	98*	-4	0	-4
CCOC(=O)c1[nH]c(C)c(C(=O)N2CCc3ccccc32)c1C	-1	77*	4	51*	-1	-3
O=C(N1CCOCC1)N1CCN(S(=O)(=O)N2CCCCC2)CC1	0	-6	/	5	0	-1
N=C1C=CC=C2C1=NC1(CCCCC1)N2O	2	-9	-10	-2	0	-1
N#Cc1c(N)nc(SC2CCCCC2=O)c(C#N)c1-c1ccco1 (stereo unspecified)	/	42*	/	-4	1	2
CC1(C)CC(=O)C2=C(C1)NC(SCC(=O)Nc1ccccc1)=C(C#N)C2c1ccco1 (stereo unspecified)	-1	33*	14	38	0	-2
CC(C)OCCCn1c(=NC(=O)c2ccncc2)c(C#N)cc2c(=O)n3ccccc3nc21	2	-6	-61	-34	9.1*	37*
CCOc1ccc(N=CC2=C(O)CC(C)(C)CC2=O)cc1	-1	7	23	10	0	-3
CN1C(=C2C(=O)OC(C)(C)OC2=O)Sc2ccccc21	-1	-6	-23	-6	0	-2
C/C(N)=C(/C#N)C(=O)CSc1nnc(Nc2c(C)cccc2C)s1	0	-3	-14	3	-1	-1
SMILES	S1P3 ag	5HT1E antag	S1P1 ag-PAM	5-HT1A blocker	HTR1E agonist	5HT1a ag
COc1ccc2c(c1)c1ncnc(N3CCN(Cc4ccc5c(c4)OCO5)CC3)c1n2C	-1	-6	-13	-31	0	3
Cn1c(=O)c2c3c(sc2n2c(SCC(N)=O)nnc12)CC(C(C)(C)C)CC3 (stereo unspecified)	0	-39	21	/	1	3
CN(C)CCCN(CCCNC(=O)/C=N/O)Cc1ccccc1	-2	5	5	/	26*	-3
O=C(CSc1ncc(-c2ccc(F)cc2)[nH]1)Nc1cccc(O)c1	1	0	-4	5	-1	-1
COc1ccc(C(C)C)cc1S(=O)(=O)NCc1ccccn1	-1	-9	-14	0	-1	-1
C=CCN1C(=Nc2cccnc2)SCC1(O)c1ccc(C)cc1 (stereo unspecified)	0	11	77*	9	0	-3
O=C1CC(C(=O)Nc2ccccc2)C2(CCCC2)O1 (stereo unspecified)	/	1	/	1	14*	-1
O=C(NCc1ccc2c(c1)OCO2)C1CCN(Cc2cnn(-c3ccccc3)c2-n2cccc2)CC1	/	0	/	-4	12*	0
CCCc1ccc(Oc2cn[nH]c2-c2ccc(O)c(C)c2O)cc1	-2	21	58*	39	0	-2
CN1CCN(/C(=N\O)c2nonc2N)CC1	-1	-6	-14	2	55*	-4
Cc1c(C)[n+](=O)c2c(n1[O-])CCCCC2	1	-8	2	-6	23*	1
CC1=C(C(=O)OC2CCCCC2)C(c2ccc(C)o2)C2=C(CCCC2=O)N1 (stereo unspecified)	-2	30*	14	25	0	-2
CCOC(=O)N1CCC(NC(=O)c2ccc(CS(=O)(=O)c3c(Cl)cccc3Cl)o2)CC1	1	-3	5	-3	2	0
COc1ccc(-c2nnc(-c3ccc(Br)o3)o2)cc1OC	0	-2	10	-10	0	0
CN1CCN2c3ccccc3Cc3ccccc3C2C1 (stereo unspecified)	-1	5	-12	/	86*	0
CCC(c1nnnn1C(C)(C)C)N1CCN(c2cc(Cl)ccc2C)CC1 (stereo unspecified)	-2	-2	-4	44*	-1	-2
CC1Cc2ccccc2N1c1ncnc2nc[nH]c12 (stereo unspecified)	0	14	93*	8	-1	0
COc1ccc2c(c1)c(=O)oc1c(C)c3occ(C)c3cc12	1	-6	/	4	0	-1
CCCCCn1c(=N)n(CC(O)COc2ccccc2OC)c2ccccc21 (stereo unspecified)	-1	11	-2	64*	0	0
COc1ccccc1-c1cc(-c2cc(Cl)ccc2O)n[nH]1	-4	8	7	/	-1	3
CC1(C)N=C(/C=N/O)CN1O	-1	-1	-12	-6	0	-7
